Experimental data from ChEMBL document CHEMBL1143259, “Synthesis and antiplasmodial activity of new 4-aryl-2-trichloromethylquinazolines” (Bioorg Med Chem Lett, 2008).

Key:
[1] = test system: HepG2; experiment: Cytotoxicity against human HepG2 cells by MTT assay; format: cell-based
Summary of the method: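 HepG2 cells were seeded at 5 × 10³ cells/well in RPMI and pre-incubated for 24 h. Compound was added at various concentrations and incubated for 72 h. MTT (5 mg/mL in PBS) was then added in serum-free medium for 2 h at 37 °C in 6% CO₂. Formazan was dissolved in DMSO and A570 read against a 630 nm reference. Viability was expressed as % of untreated control, and the 50% cytotoxic concentration taken from the dose–response curve. Values are the mean of three independent experiments.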

[2] = test system: Plasmodium falciparum; experiment: Antiplasmodial activity against chloroquinone-sensitive Plasmodium falciparum 3D7; format: functional, organism-based
[3] = test system: THP-1; experiment: (§1) Cytotoxicity against human THP1 cells by MTT assay; format: cell-based; conditions: Homo sapiens, THP-1
Summary of the method: (§2)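 Cells seeded at 5 × 10³/well in RPMI and pre-incubated 24 h, then exposed to a range of compound concentrations for 72 h. MTT was added in serum-free medium for 2 h at 37 °C, and the formazan was dissolved in DMSO. Absorbance was read at 570 nm against a 630 nm reference. Viability was taken as % of untreated control, and IC50 came from the dose–response curve (mean of three independent experiments).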

[4] = as §1; format: cell-based, THP-1; conditions: human, THP-1 cells; read-out: LC50 (the source's name); summary of the method: as §2
[5] = Selectivity index, ratio of IC50 for human THP1 cells to IC50 for Plasmodium falciparum W2; format: functional, THP-1
Summary of the method: (§3)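 SI = human-cell IC50 divided by P. falciparum W2 IC50. Each IC50 is the mean of three independent experiments.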

[6] = test system: Plasmodium falciparum; experiment: Antiplasmodial activity against chloroquinone-resistant Plasmodium falciparum W2; format: functional, organism-based
[7] = Selectivity index, ratio of IC50 for human HepG2 cells to IC50 for Plasmodium falciparum W2; format: functional; summary of the method: as §3

| SMILES | IC50 [1] [µM] | IC50 [2] [µM] | IC50 [3] [µM] | CC50 [4] [µM] | Ratio IC50 [5] | IC50 [6] [µM] | Ratio IC50 [7] |
| --- | --- | --- | --- | --- | --- | --- | --- |
| CCN(CC)CCCC(C)Nc1ccnc2cc(Cl)ccc12 (centres undefined) [CHLOROQUINE] | 30 |  |  |  |  |  |  |
| Clc1nc(C(Cl)(Cl)Cl)nc2ccccc12 | > 125 | 73.2 | > 500 | > 500 | >9.2 | 54.5 | >2.3 |
| C/N=C(\NC)c1nc(-c2ccccc2)c2ccccc2n1.Cl | > 125 | > 100 | > 500 | > 500 | 5 | > 100 | < 1.25 |
| ClC(Cl)(Cl)c1nc(-c2ccccc2)c2ccccc2n1 | > 125 | 20.4 | 125 | > 500 | 15.6 | 8 | >15.6 |
| Cc1ccc(-c2nc(C(Cl)(Cl)Cl)nc3ccccc23)s1 | 25 | 24 | 50 | 125 | 5.7 | 8.7 | 2.9 |
| Fc1ccc(-c2nc(C(Cl)(Cl)Cl)nc3ccccc23)cc1 | > 125 | 3 | 125 | 500 | 50 | 2.5 | >50 |
| COc1cc(-c2nc(C(Cl)(Cl)Cl)nc3ccccc23)cc(OC)c1OC | > 125 | 23.3 | > 250 | > 250 | >8.7 | 28.9 | >4.3 |
| COc1ccc(-c2nc(C(Cl)(Cl)Cl)nc3ccccc23)cc1 | 125 | 25 | 250 | > 250 | 22.9 | 10.9 | 11.5 |
| COc1cccc2c1C(=O)c1c(O)c3c(c(O)c1C2=O)C[C@@](O)(C(=O)CO)C[C@@H]3O[C@H]1C[C@H](N)[C@H](O)[C@H](C)O1 [DOXORUBICIN] | 0.2 |  | 0.05 | 2.5 |  |  |  |
| ClC(Cl)(Cl)c1nc(-c2ccco2)c2ccccc2n1 | > 125 | 30 | 61.6 | > 500 | 3.1 | 20.2 | >6.2 |
| Clc1ccc(-c2nc(C(Cl)(Cl)Cl)nc3ccccc23)cc1 | > 125 | 2.2 | 73.2 | > 500 | 15.6 | 4.7 | >26.6 |
| ClC(Cl)(Cl)c1nc(-c2ccc3ccccc3c2)c2ccccc2n1 | > 125 | 23.3 | > 500 | > 500 | >61.7 | 8.1 | >15.4 |
| Cc1nc(-c2ccccc2)c2ccccc2n1 | > 125 | > 125 | 125 | > 500 | 2 | 62.4 | >2 |
| FC(F)(F)c1cccc(-c2nc(C(Cl)(Cl)Cl)nc3ccccc23)c1 | > 125 | 36.6 | 78.6 | > 500 | 1.9 | 40.4 | >3.1 |
| C[C@H]1c2cccc(O)c2C(=O)C2=C(O)[C@]3(O)C(=O)C(C(N)=O)=C(O)[C@@H](N(C)C)[C@@H]3[C@@H](O)[C@@H]21 [DOXYCYCLINE] |  |  |  |  |  | 9 |  |
